Compounds with a hit are over-represented: about 2.3% of the library has one in this group of screens.
TRPC4 act = activators of mouse TRPC4 channel; Q9QUQ5; HEK293 TRPC4beta/mu-opioid, Fluo4 calcium fluorescence; active compounds read high; B-score at 10 µM; 310,000 tested, 0.49% active; AID 2237;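 active = B-score above 5 SD of library B-scores, and initial fluorescence ratio not above library mean plus 5 SD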;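 note: positive B-score marks a calcium rise read as TRPC4 activation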
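Assay system: HEK293 stable line with TRPC4beta plus mu-opioid receptor. Times: dye 45 min RT, read 110 s. Measured by: kinetic Fluo4 calcium fluorescence. Measure: B score of integrated ratio. Controls: assay buffer as low control, maximal DAMGO as high control.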
TRPC4 PAM = allosterically enhances the mouse TRPC4 cation channel | Q9QUQ5 | HEK293 TRPC4beta/mu-opioid, DAMGO EC20, Fluo-4 Ca2+ flux; active compounds read high | B-score at 10 µM | 310,000 tested, 0.42% active;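 active = B-score of calcium response area above 5 SD of library B-scores, with initial fluorescence ratio within 5 SD of library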;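 note: B-score of integrated fluorescence ratio over time as area under calcium response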
TRPC6 inh = mouse TRPC6 channel inhibition; HEK293-TRPC6, membrane potential dye, ACh-evoked depolarization; active compounds read low; Q61143; 310,000 tested, 1.1% active; AID 2553; B-score at 10 µM;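 active = B-score under library mean minus 3 SD, initial fluorescence not abnormally high, positive integrated signal ratio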;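 note: B-score derived from integrated fluorescence ratio over the kinetic read; more negative B-score means stronger inhibition of depolarization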
TRPC6 activator = activates the mouse TRPC6 cation channel; 310,000 tested, 0.13% active; B-score at 10 µM; AID 2550; HEK293-TRPC6 membrane potential dye fluorescence; active compounds read high;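 active = B-score of the integrated fluorescence ratio above library mean plus 3 SD, and starting fluorescence ratio within library mean plus 5 SD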;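 note: higher score means more depolarization so channel activation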
TRPC4 block = inhibitors of mouse TRPC4 channel; Q9QUQ5; HEK293 TRPC4beta/mu-opioid, DAMGO-evoked Fluo4 calcium flux; active compounds read low; B-score at 10 µM; 300,000 tested, 0.39% active; AID 2247;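 active = B-score over 3 SD under the library average, no early fluorescence shift, positive overall ratio signal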
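Assay system: HEK293 cells with stable TRPC4beta plus mu-opioid receptor expression. Dosing: single dose. Measured by: Fluo4 Ca2+ flux fluorescence. Also added: DAMGO in two steps, submaximal then maximal. Read-out: B score from integrated Fluo4 fluorescence ratio.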
* marks the source's active call; other numbers are inactive results; i = inactive; · = no result shown.

SMILES	TRPC4 act	TRPC4 PAM	TRPC6 inh	TRPC6 activator	TRPC4 block
Cc1c(Cl)ccc(S(=O)(=O)NCCCn2ccnc2)c1Cl	50*	i	i	i	i
O=C(CSc1ccc(Cl)cc1)NC1CCCc2ccccc21 (stereo not given)	i	i	i	i	i
CCOc1ccc(C(C(=O)NCC2CCCO2)N(Cc2ccccc2)C(=O)c2snc(C(N)=O)c2N)cc1 (stereo not given)	i	i	i	i	i
CNC(=S)N/N=C/c1cn(Cc2ccc(F)cc2)c2ccccc12	i	11*	i	i	i
COc1ccccc1C1CCN(Cc2ccc(Cl)c(Cl)c2)CC1	i	i	i	i	i
CC(C)(C)C(=O)NC(=S)NNC(=O)c1ccc(-c2ccccc2)cc1	277*	i	i	i	i
Cc1cc(NS(=O)(=O)c2ccc(NC(=O)COc3ccc(Cl)c(C)c3)cc2)no1	i	i	i	i	-6*
CC1CCCN(C(C(=O)NC2CCCCC2)c2cc3c(cc2[N+](=O)[O-])OCO3)C1 (stereo not given)	i	i	i	i	i
CCN1C(=O)c2cccc3c(S(=O)(=O)Nc4ccccc4OC)ccc1c23	76*	i	i	i	i
O=C(O)C1C2C=CC(C2)C1C(=O)N1CCN(C/C=C/c2ccccc2)CC1 (stereo not given)	84*	i	i	i	i
CCCn1cnc2c1c(=O)n(CCCCC(C)=O)c(=O)n2C	i	i	i	i	i
Cc1onc(-c2ccccc2)c1C(=O)NCc1ccc2c(c1)OCO2	i	i	i	i	i
c1ccc(CCNCCCOc2cccc3ccccc23)cc1	66*	i	i	i	i
Cc1ccc(C)c(OCCC(=O)NCCc2ccc(S(N)(=O)=O)cc2)c1	i	i	i	i	i
CCCOc1ccc(C(=O)NNC(=S)NC(=O)CC)cc1	46*	i	i	i	i
Cc1csc2c(N3CCN(C(=O)NC(C)(C)C)CC3)ncnc12	84*	i	i	i	i
O=C(NC1CCN(C(=O)Nc2cccc(Cl)c2)CC1)c1ccco1	i	i	i	i	i
CCCCN(C)C(=O)Cn1ncc2c3ccccc3n(CCC)c2c1=O	i	21*	i	i	i
Cc1ccc(Cn2c(C3CCCN3c3nc(-c4ccc(F)cc4)cs3)nc3cc(Cl)c(Cl)cc32)cc1 (stereo not given)	i	i	i	i	i
CN1CCN(C2Cc3ccc(F)cc3Sc3cc(F)c(Cl)cc32)CC1 (stereo not given)	i	i	i	i	i
CCOC(=O)c1c(CN2CCOCC2)n(-c2ccccc2)c2cc(Br)c(O)c(CN(C)C)c12	i	i	i	i	i
CCOC(=O)/C(=C\c1ccc(Cl)cc1)c1nc2sc(C)c(C)c2c(=O)[nH]1	i	11*	i	i	i
COc1ccc([N+](=O)[O-])cc1NC(=O)C1CCCO1 (stereo not given)	i	i	i	i	i
COc1ccc(S(=O)(=O)N2CCC(C(=O)N[C@@H](C)C(=O)NCc3ccccc3OC)CC2)cc1	i	i	i	i	i
CC1CC(=O)NN1C(=O)c1ccccc1 (stereo not given)	i	i	i	i	i
SMILES	TRPC4 act	TRPC4 PAM	TRPC6 inh	TRPC6 activator	TRPC4 block
CC(C)(C)CC(C)(C)NCC(O)COc1ccc2c(c1)CCC2 (stereo not given)	i	i	i	i	-6*
Cc1cccc(NC(=S)NC(C)C(c2ccccc2)N2CCN(C)CC2)c1C (stereo not given)	i	i	i	i	i
Cn1nc(C(F)(F)F)cc1-c1ccc(S(N)(=O)=O)s1	i	i	i	i	i
NC(=O)CN1CCN(Cc2ccc3c(c2)OCO3)CC1	i	i	i	i	i
O=C(NNC(=S)Nc1ccc(F)cc1)C1[C@H]2CCCC[C@@H]12 (stereo not given in full)	i	i	i	i	i
Cc1cc(C)cc(OCCNC(=O)CCc2ccccc2)c1	i	i	i	i	i
CNCC(=O)Nc1ccc(Cl)c(C(F)(F)F)c1	i	28*	i	i	i
O=C(N/N=C/c1sc(N2CCOCC2)nc1-c1ccccc1)c1ccc(O)cc1	i	i	i	i	i
CCCOc1ccc(NC(=O)CC2C(=O)N(CC)C(=S)N2CCNC(C)=O)cc1 (stereo not given)	i	i	i	i	i
CC(Sc1nnnn1-c1ccccc1)C(=O)Nc1ccccc1-c1ccccc1 (stereo not given)	i	i	i	i	i
CC(=O)c1c(C)nn(CC(=O)NC2CCCN(Cc3ccc(CC(C)C)cc3)C2)c1C (stereo not given)	111*	i	i	i	i
CCOC(=O)C1(C)/C(=N/Nc2ccc(Cl)cc2)C(=O)C(=O)N1c1ccccc1 (stereo not given)	i	i	i	i	i
COc1ccccc1C(c1nnnn1C(C)(C)C)N1CCN(Cc2ccncc2)CC1 (stereo not given)	i	i	i	i	i
Cc1ccc(/C=C2\SC(=S)N(C(Cc3ccccc3)C(=O)O)C2=O)cc1 (stereo not given)	i	i	i	i	-8*
Cc1ccc2nc(N(CCCN(C)C)C(=O)c3ccc(S(=O)(=O)N4CCCCCC4)cc3)sc2c1	43*	14*	i	i	i
Clc1ccc(SCCCCn2ccnc2)cc1	75*	i	i	i	i
CC(C(=O)NCCCc1ccccc1)n1cccc1C(=O)c1ccccc1 (stereo not given)	i	i	i	i	i
CN1c2ccc([N+](=O)[O-])cc2N(C)C1(C)c1ccccc1 (stereo not given)	i	i	i	i	i
Cc1cccc(Nc2c3c(nc4ccccc24)CCC3)c1	i	i	i	i	-6*
COc1ccccc1NC(=O)Cn1nc(Cc2cccnc2)c2ccccc2c1=O	i	i	i	i	i
CCCCn1c(SCC(=O)N2c3ccccc3Sc3ccccc32)nc2c1c(=O)n(C)c(=O)n2C	i	117*	i	i	i
Cc1ccc(-n2cc(CNCC3CC(=O)N(C4CC4)C3)c(-c3cccc(C)c3)n2)cc1 (stereo not given)	153*	i	i	i	i
Cc1ccc(C)c2[nH]c(=O)c(C(c3nnnn3C3CCCC3)N3CCOCC3)cc12 (stereo not given)	i	23*	i	i	i
COC(=O)c1cccc(C23CC4(C2)[C@H](CN(Cc2ccc(C(F)(F)F)cc2)[C@@H]4c2ccccc2)C3c2ccc(C(F)(F)F)cc2)c1 (stereo not given in full)	i	i	i	i	i
